Measured values reported in ChEMBL document CHEMBL5058577, “EUbOPEN Chemogenomics Library 2 (Multiplex)” (2022).

Tested on: HEK-293T
Assay: Multiplex assay against HEK293T
Assay type: toxicity, cell-based
Settings: human
Summary of the method: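 Imaging took place on a CQ1 microscope at 37°C and 5% CO2 once compound had been added to live cells stained at seeding with Hoechst33342, BioTracker Green Microtubule Cytoskeleton Dye, MitoTracker Red and Annexin V Alexa Fluor 680. CellPathfinder machine-learning gating classed cells as Hoechst high-intensity objects or normal cells, classed normal cells as having healthy, pyknosed or fragmented nuclei, and classed pyknosed cells as mitotic or apoptotic. Tubulin, mitochondrial-mass and membrane-permeability phenotypes are per cents of the healthy-nucleus cells.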

[1] = 12 h, 1 µM, compound concentration 1 uM, replicate 1
[2] = 12 h, 1 µM, compound concentration 1 uM, replicate 2
[3] = 12 h, 10 µM, compound concentration 10 uM, replicate 1
[4] = 12 h, 10 µM, compound concentration 10 uM, replicate 2
[5] = 24 h, 1 µM, compound concentration 1 uM, replicate 1
[6] = 24 h, 1 µM, compound concentration 1 uM, replicate 2
[7] = 24 h, 10 µM, compound concentration 10 uM, replicate 1
[8] = 24 h, 10 µM, compound concentration 10 uM, replicate 2
[9] = 48 h, 1 µM, compound concentration 1 uM, replicate 1
[10] = 48 h, 1 µM, compound concentration 1 uM, replicate 2
[11] = 48 h, 10 µM, compound concentration 10 uM, replicate 1
[12] = 48 h, 10 µM, compound concentration 10 uM, replicate 2

SMILES: Cc1ccc(-c2ccc(F)cc2COc2ccc(CCC(=O)O)cc2)cc1
- Population Apoptotic (%) [1]: 42%
- Population Fragmented Nuclei (%) [1]: 6%
- Population Healthy Nuclei (%) [1]: 82%
- Population Hoechst High Intensity Objects (%) [1]: 9%
- Population Mitochondria Different-Phenotype (%) [1]: 36%
- Population Mitotic Cells (%) [1]: 57%
- Population Normal (%) [1]: 90%
- Population Tubulin-Different-Phenotype (%) [1]: 18%
- Total Cell Count [1]: 465
- Population Apoptotic (%) [2]: 33%
- Population Healthy Nuclei (%) [2]: 77%
- Population Mitochondria Different-Phenotype (%) [2]: 50%
- Population Mitotic Cells (%) [2]: 66%
- Population Pyknosed Nuclei (%) [2]: 15%
- Total Cell Count [2]: 324
- Population Apoptotic (%) [3]: 32%
- Population Fragmented Nuclei (%) [3]: 10%
- Population Healthy Nuclei (%) [3]: 79%
- Population Hoechst High Intensity Objects (%) [3]: 7%
- Population Mitochondria Different-Phenotype (%) [3]: 46%
- Population Mitotic Cells (%) [3]: 67%
- Population Normal (%) [3]: 92%
- Population Pyknosed Nuclei (%) [3]: 10%
- Population Tubulin-Different-Phenotype (%) [3]: 33%
- Total Cell Count [3]: 329
- Population Apoptotic (%) [4]: 42%
- Population Fragmented Nuclei (%) [4]: 7%
- Population Healthy Nuclei (%) [4]: 83%
- Population Hoechst High Intensity Objects (%) [4]: 6%
- Population Mitochondria Different-Phenotype (%) [4]: 58%
- Population Mitotic Cells (%) [4]: 57%
- Population Normal (%) [4]: 93%
- Population Pyknosed Nuclei (%) [4]: 9%
- Population Tubulin-Different-Phenotype (%) [4]: 15%
- Total Cell Count [4]: 396
- Population Apoptotic (%) [5]: 16%
- Population Fragmented Nuclei (%) [5]: 10%
- Population Healthy Nuclei (%) [5]: 82%
- Population Hoechst High Intensity Objects (%) [5]: 3%
- Population Mitochondria Different-Phenotype (%) [5]: 16%
- Population Mitotic Cells (%) [5]: 84%
- Population Normal (%) [5]: 96%
- Population Pyknosed Nuclei (%) [5]: 7%
- Population Tubulin-Different-Phenotype (%) [5]: 10%
- Total Cell Count [5]: 688
- Population Apoptotic (%) [6]: 52%
- Population Fragmented Nuclei (%) [6]: 9%
- Population Healthy Nuclei (%) [6]: 80%
- Population Hoechst High Intensity Objects (%) [6]: 7%
- Population Mitochondria Different-Phenotype (%) [6]: 33%
- Population Mitotic Cells (%) [6]: 47%
- Population Normal (%) [6]: 92%
- Population Pyknosed Nuclei (%) [6]: 9%
- Population Tubulin-Different-Phenotype (%) [6]: 13%
- Total Cell Count [6]: 445
- Population Apoptotic (%) [7]: 36%
- Population Fragmented Nuclei (%) [7]: 11%
- Population Healthy Nuclei (%) [7]: 76%
- Population Hoechst High Intensity Objects (%) [7]: 5%
- Population Mitochondria Different-Phenotype (%) [7]: 30%
- Population Mitotic Cells (%) [7]: 63%
- Population Normal (%) [7]: 94%
- Population Tubulin-Different-Phenotype (%) [7]: 18%
- Total Cell Count [7]: 397
- Population Apoptotic (%) [8]: 51%
- Population Fragmented Nuclei (%) [8]: 6%
- Population Healthy Nuclei (%) [8]: 87%
- Population Hoechst High Intensity Objects (%) [8]: 3%
- Population Mitochondria Different-Phenotype (%) [8]: 37%
- Population Mitotic Cells (%) [8]: 48%
- Population Normal (%) [8]: 96%
- Population Pyknosed Nuclei (%) [8]: 6%
- Population Tubulin-Different-Phenotype (%) [8]: 13%
- Total Cell Count [8]: 461
- Population Apoptotic (%) [9]: 17%
- Population Fragmented Nuclei (%) [9]: 15%
- Population Healthy Nuclei (%) [9]: 79%
- Population Hoechst High Intensity Objects (%) [9]: 1%
- Population Mitochondria Different-Phenotype (%) [9]: 7%
- Population Mitotic Cells (%) [9]: 82%
- Population Normal (%) [9]: 98%
- Population Pyknosed Nuclei (%) [9]: 5%
- Population Tubulin-Different-Phenotype (%) [9]: 8%
- Total Cell Count [9]: 1149
- Population Apoptotic (%) [10]: 36%
- Population Fragmented Nuclei (%) [10]: 14%
- Population Healthy Nuclei (%) [10]: 77%
- Population Mitochondria Different-Phenotype (%) [10]: 18%
- Population Mitotic Cells (%) [10]: 63%
- Population Normal (%) [10]: 97%
- Population Pyknosed Nuclei (%) [10]: 8%
- Population Tubulin-Different-Phenotype (%) [10]: 9%
- Total Cell Count [10]: 631
- Population Apoptotic (%) [11]: 24%
- Population Fragmented Nuclei (%) [11]: 12%
- Population Healthy Nuclei (%) [11]: 78%
- Population Mitochondria Different-Phenotype (%) [11]: 17%
- Population Mitotic Cells (%) [11]: 75%
- Population Normal (%) [11]: 97%
- Population Pyknosed Nuclei (%) [11]: 8%
- Population Tubulin-Different-Phenotype (%) [11]: 9%
- Total Cell Count [11]: 713
- Population Apoptotic (%) [12]: 31%
- Population Fragmented Nuclei (%) [12]: 15%
- Population Healthy Nuclei (%) [12]: 79%
- Population Hoechst High Intensity Objects (%) [12]: 4%
- Population Mitochondria Different-Phenotype (%) [12]: 16%
- Population Mitotic Cells (%) [12]: 68%
- Population Normal (%) [12]: 95%
- Population Pyknosed Nuclei (%) [12]: 5%
- Population Tubulin-Different-Phenotype (%) [12]: 8%
- Total Cell Count [12]: 702

SMILES: CSCC[C@H](NC=O)C(=O)N[C@@H](CC(C)C)C(=O)N[C@@H](Cc1ccccc1)C(=O)O
- Population Mitochondria Different-Phenotype (%) [1]: 47%
- Population Tubulin-Different-Phenotype (%) [1]: 23%
- Total Cell Count [1]: 466
- Population Apoptotic (%) [2]: 28%
- Population Mitochondria Different-Phenotype (%) [2]: 57%
- Population Mitotic Cells (%) [2]: 71%
- Population Tubulin-Different-Phenotype (%) [2]: 16%
- Total Cell Count [2]: 437
- Population Mitochondria Different-Phenotype (%) [3]: 52%
- Population Tubulin-Different-Phenotype (%) [3]: 37%
- Total Cell Count [3]: 366
- Population Apoptotic (%) [4]: 54%
- Population Mitochondria Different-Phenotype (%) [4]: 64%
- Population Mitotic Cells (%) [4]: 45%
- Population Tubulin-Different-Phenotype (%) [4]: 31%
- Total Cell Count [4]: 375
- Population Apoptotic (%) [5]: 21%
- Population Mitochondria Different-Phenotype (%) [5]: 21%
- Population Mitotic Cells (%) [5]: 78%
- Population Tubulin-Different-Phenotype (%) [5]: 14%
- Total Cell Count [5]: 679
- Population Mitochondria Different-Phenotype (%) [6]: 37%
- Population Tubulin-Different-Phenotype (%) [6]: 12%
- Total Cell Count [6]: 550
- Population Apoptotic (%) [7]: 25%
- Population Mitochondria Different-Phenotype (%) [7]: 38%
- Population Mitotic Cells (%) [7]: 75%
- Population Tubulin-Different-Phenotype (%) [7]: 25%
- Total Cell Count [7]: 479
- Population Apoptotic (%) [8]: 36%
- Population Mitochondria Different-Phenotype (%) [8]: 53%
- Population Mitotic Cells (%) [8]: 64%
- Population Tubulin-Different-Phenotype (%) [8]: 22%
- Total Cell Count [8]: 490
- Population Apoptotic (%) [9]: 29%
- Population Mitochondria Different-Phenotype (%) [9]: 12%
- Population Tubulin-Different-Phenotype (%) [9]: 12%
- Total Cell Count [9]: 1154
- Population Apoptotic (%) [10]: 20%
- Population Mitochondria Different-Phenotype (%) [10]: 17%
- Population Mitotic Cells (%) [10]: 79%
- Total Cell Count [10]: 838
- Population Apoptotic (%) [11]: 28%
- Population Mitochondria Different-Phenotype (%) [11]: 24%
- Population Mitotic Cells (%) [11]: 71%
- Population Tubulin-Different-Phenotype (%) [11]: 12%
- Total Cell Count [11]: 704
- Population Apoptotic (%) [12]: 36%
- Population Mitochondria Different-Phenotype (%) [12]: 28%
- Population Mitotic Cells (%) [12]: 63%
- Population Tubulin-Different-Phenotype (%) [12]: 14%
- Total Cell Count [12]: 674

SMILES: COc1ccccc1N1CCN(CCCCNC(=O)c2ccc3ccccc3c2)CC1.Cl
- Population Apoptotic (%) [1]: 45%
- Population Healthy Nuclei (%) [1]: 81%
- Population Hoechst High Intensity Objects (%) [1]: 6%
- Population Mitochondria Different-Phenotype (%) [1]: 53%
- Population Mitotic Cells (%) [1]: 54%
- Population Normal (%) [1]: 93%
- Population Tubulin-Different-Phenotype (%) [1]: 41%
- Total Cell Count [1]: 430
- Population Apoptotic (%) [2]: 36%
- Population Healthy Nuclei (%) [2]: 79%
- Population Hoechst High Intensity Objects (%) [2]: 5%
- Population Mitochondria Different-Phenotype (%) [2]: 76%
- Population Mitotic Cells (%) [2]: 63%
- Population Normal (%) [2]: 94%
- Population Tubulin-Different-Phenotype (%) [2]: 35%
- Total Cell Count [2]: 354
- Population Apoptotic (%) [3]: 71%
- Population Healthy Nuclei (%) [3]: 69%
- Population Hoechst High Intensity Objects (%) [3]: 16%
- Population Mitochondria Different-Phenotype (%) [3]: 90%
- Population Mitotic Cells (%) [3]: 28%
- Population Normal (%) [3]: 83%
- Population Tubulin-Different-Phenotype (%) [3]: 75%
- Total Cell Count [3]: 321
- Population Apoptotic (%) [4]: 70%
- Population Healthy Nuclei (%) [4]: 75%
- Population Hoechst High Intensity Objects (%) [4]: 15%
- Population Mitochondria Different-Phenotype (%) [4]: 93%
- Population Mitotic Cells (%) [4]: 29%
- Population Normal (%) [4]: 84%
- Population Tubulin-Different-Phenotype (%) [4]: 72%
- Total Cell Count [4]: 256
- Population Apoptotic (%) [5]: 27%
- Population Healthy Nuclei (%) [5]: 78%
- Population Hoechst High Intensity Objects (%) [5]: 6%
- Population Mitochondria Different-Phenotype (%) [5]: 38%
- Population Mitotic Cells (%) [5]: 72%
- Population Normal (%) [5]: 93%
- Population Tubulin-Different-Phenotype (%) [5]: 32%
- Total Cell Count [5]: 561
- Population Apoptotic (%) [6]: 36%
- Population Healthy Nuclei (%) [6]: 82%
- Population Mitochondria Different-Phenotype (%) [6]: 62%
- Population Mitotic Cells (%) [6]: 63%
- Population Tubulin-Different-Phenotype (%) [6]: 26%
- Total Cell Count [6]: 444
- Population Apoptotic (%) [7]: 56%
- Population Healthy Nuclei (%) [7]: 74%
- Population Hoechst High Intensity Objects (%) [7]: 13%
- Population Mitochondria Different-Phenotype (%) [7]: 96%
- Population Mitotic Cells (%) [7]: 43%
- Population Normal (%) [7]: 86%
- Population Tubulin-Different-Phenotype (%) [7]: 87%
- Total Cell Count [7]: 393
- Population Apoptotic (%) [8]: 60%
- Population Healthy Nuclei (%) [8]: 69%
- Population Hoechst High Intensity Objects (%) [8]: 17%
- Population Mitochondria Different-Phenotype (%) [8]: 94%
- Population Mitotic Cells (%) [8]: 39%
- Population Normal (%) [8]: 82%
- Population Tubulin-Different-Phenotype (%) [8]: 66%
- Total Cell Count [8]: 276
- Population Apoptotic (%) [9]: 20%
- Population Healthy Nuclei (%) [9]: 81%
- Population Hoechst High Intensity Objects (%) [9]: 3%
- Population Mitochondria Different-Phenotype (%) [9]: 34%
- Population Mitotic Cells (%) [9]: 79%
- Population Normal (%) [9]: 96%
- Population Tubulin-Different-Phenotype (%) [9]: 20%
- Total Cell Count [9]: 841
- Population Apoptotic (%) [10]: 46%
- Population Healthy Nuclei (%) [10]: 78%
- Population Hoechst High Intensity Objects (%) [10]: 5%
- Population Mitochondria Different-Phenotype (%) [10]: 37%
- Population Mitotic Cells (%) [10]: 53%
- Population Normal (%) [10]: 94%
- Population Tubulin-Different-Phenotype (%) [10]: 22%
- Total Cell Count [10]: 635
- Population Apoptotic (%) [11]: 60%
- Population Healthy Nuclei (%) [11]: 77%
- Population Hoechst High Intensity Objects (%) [11]: 8%
- Population Mitochondria Different-Phenotype (%) [11]: 88%
- Population Mitotic Cells (%) [11]: 40%
- Population Normal (%) [11]: 91%
- Population Tubulin-Different-Phenotype (%) [11]: 73%
- Total Cell Count [11]: 519
- Population Apoptotic (%) [12]: 78%
- Population Healthy Nuclei (%) [12]: 78%
- Population Hoechst High Intensity Objects (%) [12]: 10%
- Population Mitotic Cells (%) [12]: 21%
- Population Normal (%) [12]: 89%
- Population Tubulin-Different-Phenotype (%) [12]: 71%
- Total Cell Count [12]: 329
